Cdc25B block – inhibitors of human Cdc25B phosphatase; recombinant Cdc25B, OMFP fluorescence Ex485/Em525; inhibition, %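 (compounds tested at 10 µM final in the well)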; actives 0.1% (n = 65,000); in the data active = inhibition above about 50%
MMP13 inh – inhibitors of human MMP13. P45452. MMP-13 fTHP FRET cleavage, Mca fluorescence. inhibition, % at 4 µM. actives 0.07% (n = 65,000);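 active = inhibition above the mean of compound-free control plate wells plus 3 SD, cut at about 14% in these data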;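 also: 0% = DMSO wells and 100% = wells with reference MMP-13 inhibitor after basal subtraction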
HePTP inh – inhibitors of human HePTP phosphatase; inhibition, % at 20 µM; recombinant HePTP phosphatase activity, OD absorbance; AID 521; actives 0.64% (n = 110,000); in the data active = inhibition above about 50%;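 also: plate controls were vehicle for no effect and reference inhibitor for full effect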
Target sequence (P35236 whole entry, looked up): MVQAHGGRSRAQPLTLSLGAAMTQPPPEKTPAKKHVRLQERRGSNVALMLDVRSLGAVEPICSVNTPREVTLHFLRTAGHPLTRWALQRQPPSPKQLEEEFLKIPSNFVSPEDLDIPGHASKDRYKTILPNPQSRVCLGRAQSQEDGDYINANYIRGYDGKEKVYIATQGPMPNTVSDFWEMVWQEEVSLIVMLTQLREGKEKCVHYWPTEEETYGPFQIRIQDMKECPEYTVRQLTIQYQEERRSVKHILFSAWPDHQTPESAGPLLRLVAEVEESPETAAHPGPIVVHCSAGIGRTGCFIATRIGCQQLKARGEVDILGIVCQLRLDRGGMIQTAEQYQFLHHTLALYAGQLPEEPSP
E coli WT exp – blocks growth of wild type E. coli BW25113. growth inhibition, % at 100 µM. OD600 absorbance. actives 0.15% (n = 98,000);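 active = growth inhibition above about 50% at one test dose, limit read from the data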;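 also: growth measured after 20 h incubation at 37 °C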
DUSP1 inh – blocks human MKP-1 phosphatase activity. recombinant MKP-1, OMFP hydrolysis fluorescence. AID 374. inhibition, %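 (compounds tested at a single concentration somewhere between 10 and 100 µM)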. actives 0.15% (n = 65,000);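 active = inhibition above about 50%, limit read from the data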;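 also: 0% = DMSO max control wells and 100% = wells with enzyme stopped by NaOH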
tolC growth inh – blocks growth of E. coli BW25113 tolC mutant. OD615. actives 2.2% (n = 65,000). AID 573. growth inhibition, % at 10 µM (by protocol);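 active = growth inhibition at or above a cutoff equal to the mean over every tested compound plus 3 SD, cut at about 60% in these data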;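 also: growth measured after 20 h incubation at 37 °C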
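Test system: tolC-deleted E. coli BW25113 | Medium: LB with kanamycin 50 µg/mL | Compound dosing: Single concentration, 10 µM final per compound | Schedule: 37 °C, 20 h exposure | Measured by: OD at 615 nm | Evaluation: Percent growth inhibition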
* marks the source's active call; other numbers are inactive results; · = no result shown. Shown is part of a subset that was picked to be rich in hits.

SMILES	Cdc25B block	MMP13 inh	HePTP inh	E coli WT exp	DUSP1 inh	tolC growth inh
COc1ccc(CN(C(=O)CN2C(=O)C(C)Oc3ccccc32)C2CCCC2)c(OC)c1 (centres undefined)	17	-9	2	-6	8	67*
O=C(Nc1ccc(N2CCN(C(=O)c3ccco3)CC2)c(Cl)c1)c1c(F)c(F)c(F)c(F)c1F	-8	3	0	-15	9	77*
CCOC(=O)c1ccccc1NC(=O)C(C)Oc1ccccc1 (centres undefined)	-8	-8	8	13	3	69*
Cc1ccc(NC(=O)CN(C)C(=O)CSc2nc3ccccc3c(=O)n2Cc2ccco2)cc1	·	·	·	-8	·	·
COCCOC(=O)c1c(C)oc2ccc(OCc3ccc(Br)cc3)cc12	·	·	5	·	·	·
Cc1nn(-c2ccc(Cl)cc2)c2sc(C(=O)N3CCN(C(=O)c4ccco4)CC3)cc12	-11	-3	1	·	2	9
Cc1ccc(C(=O)N2CCN(c3cccc(Cl)c3)CC2)cc1C	-19	-1	-12	-13	-6	68*
CCn1cc(Br)c(C(=O)Nc2ccc(C(=O)OC(C)C)cc2)n1	-3	5	4	2	-1	67*
CC(C)c1ccc(-c2nnn(Cc3nc4ccccc4s3)n2)cc1	-15	-1	1	-15	30	80*
C=CCn1c2ccccc2c2nnc(SCC(=O)N=C3NC(=O)CS3)nc21	·	·	56*	·	·	·
O=C(CC1SC(=O)NC1=O)Nc1cccc(O)c1 (centres undefined)	·	·	7	·	·	·
O=C(CCNc1cc(Cl)cc(Cl)c1)c1ccco1	2	2	4	27	1	85*
CSCc1nnc(NC(=O)c2ccc(S(=O)(=O)N(CC(C)C)CC(C)C)cc2)o1	2	0	3	3	-9	99*
COC(=O)C1=C(C)NC(=O)/C1=C\c1ccc(Br)cc1	·	·	67*	·	·	·
O=C(NCC1CCCO1)c1cc(-c2ccco2)nc2ccccc12 (centres undefined)	10	8	20	6	8	-27
Cc1ccc(Cn2ccc(NC(=O)c3cc(CC(C)C)on3)n2)cc1	-3	0	4	-6	-9	72*
COc1cccc(-c2nc(-c3ccccc3)no2)c1	2	3	8	3	0	99*
COc1cccc(-c2csc(N3CCN(C(=O)Nc4ccccc4OC)CC3)n2)c1	-2	1	-3	-9	11	27
COC(=O)c1c(NC(=O)C2CC2c2ccccc2)sc(C)c1C (centres undefined)	·	·	-10	·	·	·
CC(C)Sc1nc(NCc2ccco2)c2c3c(sc2n1)COC(C)(C)C3	1	-45	11	3	15	65*
Cc1ccc(NC(=S)NC(=O)c2ccccc2Cl)cc1C	·	·	-6	·	·	·
Cc1ccc(N(CC(=O)N2CCCC2)S(C)(=O)=O)cc1Cl	·	·	8	·	·	·
O=C1c2ccccc2NC(c2ccc(Cl)cc2Cl)N1Cc1ccccc1 (centres undefined)	·	·	2	-17	·	·
Cn1c(SCC(=O)N2c3ccccc3Sc3ccc(Cl)cc32)nnc1-c1ccco1	-5	4	7	-7	-14	65*
COc1ccc(S(=O)(=O)N(Cc2cccs2)C2CCCC2)cc1	-3	1	-5	-2	23	66*
SMILES	Cdc25B block	MMP13 inh	HePTP inh	E coli WT exp	DUSP1 inh	tolC growth inh
CCCc1nc(SCC(=O)N2CCC(Cc3ccccc3)CC2)c2c(=O)n(C)c(=O)n(C)c2n1	-8	4	1	-17	21	75*
CCOC(=O)c1ccc(Oc2nc(N(C)C)nc(N(C)C)n2)cc1	·	·	·	-11	·	·
CCCCOc1[nH]c2nc(-c3ccco3)n(Cc3ccco3)c(=N)c2c1C#N	3	4	-4	-2	-18	78*
Cc1ccc(N2NC(=O)/C(=C/c3ccccc3)C2=O)cc1C	·	·	10	·	·	·
O=C(Nc1ccccc1C(=O)Nc1ccc(Cl)cc1)c1ccco1	·	·	103*	·	·	·
O=C(O)COc1ccccc1/C=N/NC(=O)COc1c(Br)cc(Br)cc1Br	·	·	66*	·	·	·
CSc1nc(-c2ccccc2)nc(N2CCCC2)c1C(C)=O	-9	-1	0	-1	-3	75*
O=C(C1CC1)N1CCc2cc(S(=O)(=O)NCCC3=CCCCC3)ccc21	-1	-1	3	8	24	74*
Cc1ccccc1C1(c2ccccc2C)CC1C(=O)Nc1cccc([N+](=O)[O-])c1 (centres undefined)	·	·	6	·	·	·
COc1ccccc1CNc1ncnc2c1cnn2-c1ccccc1	3	-3	-3	·	5	61*

High-throughput results from PubChem BioAssay.
